Tests used:
[1] = Antiinflammatory activity in human CCD-39SK cells assessed as inhibition of IL-1beta-induced IL-6 production incubated for 60 mins prior to IL-1beta induction measured after 24 hrs; type: functional, cell-based
Outline: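 CCD-39SK fibroblasts (20 000/well) were grown in MEM with 2% charcoal/dextran-treated FBS. Cells were pretreated with compound for 60 min, then stimulated with rhIL-1β (1 ng/mL final) for 24 h at 37 °C. IL-6 in clarified supernatant was measured. […] Ten-point half-log dilutions were used, each in triplicate.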

Androgen receptor = biological target: T1, Androgen receptor (Homo sapiens, UniProt P10275); assay: Displacement of [3H]-methyltrienolone from human androgen receptor expressed in HEK293 cells; type: cell-based
T1 sequence (P10275 whole entry): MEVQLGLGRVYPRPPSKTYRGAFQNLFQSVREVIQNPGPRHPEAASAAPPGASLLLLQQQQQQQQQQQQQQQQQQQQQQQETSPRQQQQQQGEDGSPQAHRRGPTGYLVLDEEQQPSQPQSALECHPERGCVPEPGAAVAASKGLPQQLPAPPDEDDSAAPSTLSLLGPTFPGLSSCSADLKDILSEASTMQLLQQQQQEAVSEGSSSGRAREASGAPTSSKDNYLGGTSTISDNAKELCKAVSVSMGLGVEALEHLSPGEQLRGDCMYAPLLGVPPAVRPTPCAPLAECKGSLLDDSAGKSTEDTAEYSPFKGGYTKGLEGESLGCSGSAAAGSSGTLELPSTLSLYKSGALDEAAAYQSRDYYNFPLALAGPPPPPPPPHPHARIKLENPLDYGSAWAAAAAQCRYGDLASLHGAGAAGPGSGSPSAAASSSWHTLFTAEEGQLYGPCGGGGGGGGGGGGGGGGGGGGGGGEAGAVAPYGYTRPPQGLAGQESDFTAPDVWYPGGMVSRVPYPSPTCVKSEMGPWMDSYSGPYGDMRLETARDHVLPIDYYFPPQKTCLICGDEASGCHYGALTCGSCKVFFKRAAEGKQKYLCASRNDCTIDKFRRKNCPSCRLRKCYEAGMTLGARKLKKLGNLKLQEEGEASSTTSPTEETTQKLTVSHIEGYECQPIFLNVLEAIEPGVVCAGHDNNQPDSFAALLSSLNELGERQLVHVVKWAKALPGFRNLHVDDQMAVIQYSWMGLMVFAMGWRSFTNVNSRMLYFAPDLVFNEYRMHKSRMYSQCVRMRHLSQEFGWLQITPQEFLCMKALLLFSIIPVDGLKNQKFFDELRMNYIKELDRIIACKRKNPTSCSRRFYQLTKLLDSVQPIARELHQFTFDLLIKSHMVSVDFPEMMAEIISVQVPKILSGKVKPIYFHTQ

Glucocorticoid receptor = biological target: T2, Glucocorticoid receptor (Homo sapiens, UniProt P04150); assay: Displacement of [3H]-dexamethasone from human glucocorticoid receptor expressed in HEK293 cells; type: cell-based
T2 sequence (P04150 whole entry): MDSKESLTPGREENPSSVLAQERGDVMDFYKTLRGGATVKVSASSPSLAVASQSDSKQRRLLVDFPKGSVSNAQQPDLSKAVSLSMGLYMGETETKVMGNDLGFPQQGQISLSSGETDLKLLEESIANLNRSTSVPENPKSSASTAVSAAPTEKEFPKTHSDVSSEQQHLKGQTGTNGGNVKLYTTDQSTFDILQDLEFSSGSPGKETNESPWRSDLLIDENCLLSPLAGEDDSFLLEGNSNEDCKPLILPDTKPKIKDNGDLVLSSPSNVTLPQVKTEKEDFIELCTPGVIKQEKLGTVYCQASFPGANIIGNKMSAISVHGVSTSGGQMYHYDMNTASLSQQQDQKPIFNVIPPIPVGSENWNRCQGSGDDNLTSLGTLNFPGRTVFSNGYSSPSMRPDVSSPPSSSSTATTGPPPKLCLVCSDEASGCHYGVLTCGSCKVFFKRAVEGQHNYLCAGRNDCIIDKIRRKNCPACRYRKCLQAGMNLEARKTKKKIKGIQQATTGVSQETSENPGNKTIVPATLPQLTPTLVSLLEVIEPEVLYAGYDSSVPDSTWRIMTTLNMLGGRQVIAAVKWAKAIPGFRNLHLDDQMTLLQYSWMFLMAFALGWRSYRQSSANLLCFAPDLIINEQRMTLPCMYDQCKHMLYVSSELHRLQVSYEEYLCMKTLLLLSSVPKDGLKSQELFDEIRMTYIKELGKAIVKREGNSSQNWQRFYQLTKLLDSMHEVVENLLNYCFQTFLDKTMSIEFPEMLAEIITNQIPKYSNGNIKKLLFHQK

[2] = biological target: T3, Mineralocorticoid receptor (Homo sapiens, UniProt P08235); assay: Displacement of [3H]-aldosterone from human mineralocorticoid receptor expressed in HEK293 cells; type: cell-based
T3 sequence (P08235 whole entry): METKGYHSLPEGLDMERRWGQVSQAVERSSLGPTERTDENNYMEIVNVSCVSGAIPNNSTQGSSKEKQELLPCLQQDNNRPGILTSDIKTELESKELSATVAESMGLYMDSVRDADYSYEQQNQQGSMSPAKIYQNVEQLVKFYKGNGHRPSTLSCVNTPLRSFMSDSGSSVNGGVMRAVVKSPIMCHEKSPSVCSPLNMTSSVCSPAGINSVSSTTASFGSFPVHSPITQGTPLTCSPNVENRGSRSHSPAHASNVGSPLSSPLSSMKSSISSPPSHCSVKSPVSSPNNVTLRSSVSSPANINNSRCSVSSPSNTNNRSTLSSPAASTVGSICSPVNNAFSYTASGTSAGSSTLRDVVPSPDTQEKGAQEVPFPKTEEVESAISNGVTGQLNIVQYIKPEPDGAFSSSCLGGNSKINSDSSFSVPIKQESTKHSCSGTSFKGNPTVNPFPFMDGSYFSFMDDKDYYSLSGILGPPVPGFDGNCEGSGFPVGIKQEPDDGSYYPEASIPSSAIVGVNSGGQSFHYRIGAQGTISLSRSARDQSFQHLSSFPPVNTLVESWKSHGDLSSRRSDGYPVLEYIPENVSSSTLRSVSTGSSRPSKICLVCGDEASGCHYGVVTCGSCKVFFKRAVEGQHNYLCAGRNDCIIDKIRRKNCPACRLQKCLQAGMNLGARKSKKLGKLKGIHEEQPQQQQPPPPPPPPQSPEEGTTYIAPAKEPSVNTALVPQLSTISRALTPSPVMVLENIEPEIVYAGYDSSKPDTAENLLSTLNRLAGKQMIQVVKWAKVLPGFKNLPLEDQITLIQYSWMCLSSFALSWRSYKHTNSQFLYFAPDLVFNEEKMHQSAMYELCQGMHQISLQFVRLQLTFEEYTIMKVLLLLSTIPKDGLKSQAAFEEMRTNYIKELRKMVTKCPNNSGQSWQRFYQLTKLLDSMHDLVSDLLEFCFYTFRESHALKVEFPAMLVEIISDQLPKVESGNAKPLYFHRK
Outline: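 Competition binding used lysates of HEK293 cells overexpressing the human receptor. The tracer was ³H-aldosterone for MR and ³H-methyltrienolone for PR. Competitor was tested from 0.01 nM to 10 μM. IC50 was converted to Ki by Cheng–Prusoff. Values are means of at least three experiments, each run in triplicate.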

SMILES	IC50 [1]	Ki (Androgen receptor)	Ki (Glucocorticoid receptor)	Ki [2]
CC/C(=C1/c2ccccc2COc2ccccc21)c1cccc(NS(C)(=O)=O)c1	4.8 nM	9.74 nM	0.146 nM	0.967 nM
C/C(=C1/c2ccccc2COc2ccccc21)c1cccc(NS(C)(=O)=O)c1	9.32 nM	5.98 nM	0.257 nM	0.342 nM
CC/C(=C1\c2ccccc2OCc2cccc(OC)c21)c1cccc(NS(C)(=O)=O)c1	4.38 nM	239 nM	0.268 nM	6.1 nM
CS(=O)(=O)Nc1cccc(C=C2c3ccccc3CCc3ccccc32)c1	75.9 nM	418 nM	0.226 nM	2.48 nM
